Source: ChEMBL document CHEMBL4219029, “Impact of Target Warhead and Linkage Vector on Inducing Protein Degradation: Comparison of Bromodomain and Extra-Terminal (BET) Degraders Derived from Triazolodiazepine (JQ1) and Tetrahydroquinoline (I-BET726) BET Inhibitor Scaffolds” (J Med Chem, 2018)
The source made the active and inactive calls. The calls are words filed in the database; no cut-off is given here.

Tests used:
[1] = target: T1, von Hippel-Lindau disease tumor suppressor/Bromodomain-containing protein 4 (Homo sapiens, UniProt O60885+P40337); assay: Proteolysis targeting chimera activity in human HeLa cells assessed as induction of VCB-mediated delivery of BRD4 short isoform for protein degradation by proteasome by measuring drug level causing 50% cellular protein depletion incubated for 24 hrs by Western blotting method; assay type: cell-based
[2] = target: T1, von Hippel-Lindau disease tumor suppressor/Bromodomain-containing protein 4; assay: Proteolysis targeting chimera activity in human HeLa cells assessed as induction of VCB-mediated delivery of BRD4 long isoform for protein degradation by proteasome by measuring drug level causing 50% cellular protein depletion incubated for 24 hrs by Western blotting method; assay type: cell-based
[3] = target: T2, von Hippel-Lindau disease tumor suppressor/Bromodomain-containing protein 3/Elongin-B/Elongin-C (Homo sapiens, UniProt Q15059+P40337+Q15370+Q15369); assay: Proteolysis targeting chimera activity in human HeLa cells assessed as induction of VCB-mediated delivery of BRD3 for protein degradation by proteasome by measuring drug level causing 50% cellular protein depletion incubated for 24 hrs by Western blotting method; assay type: cell-based
[4] = test system: HL-60; assay: Antiproliferative activity against human HL60 cells after 48 hrs by CellTiter-Glo luminescent cell viability assay; assay type: functional, cell-based; settings: HL-60, 48 h
Outline: (§1)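 Cells in RPMI with 10% FBS, L-glutamine, penicillin and streptomycin at 37 °C, 5% CO2. Seeded at 3 × 10^5 per mL and exposed to a range of compound concentrations or 0.05% DMSO for 48 h. Viability read by CellTiter-Glo luminescence. EC50 from curve fitting; errors reflect fit quality.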

[5] = test system: MV4-11; assay: Antiproliferative activity against human MV4-11 cells after 48 hrs by CellTiter-Glo luminescent cell viability assay; assay type: functional, cell-based; settings: MV4-11, 48 h; outline: as §1
[6] = target: Bromodomain-containing protein 4 (Homo sapiens, UniProt O60885); assay: Binding affinity to N-terminal His6-tagged recombinant human Brd4 BD2 expressed in Escherichia coli BL21 (DE3) assessed as compound binary complex formation by isothermal titration calorimetry-based assay
Outline: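 ITC at 25 °C, stirred, in 20 mM Bis-Tris propane, 150 mM NaCl, 1 mM TCEP, pH 7.4, with 0.2% or 3% DMSO depending on scaffold. Bromodomain titrated into PROTAC (20 μM in cell, halved for poorly soluble compounds) over 19 injections. Single-binding-site fit gave n, Kd and ΔH.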

[7] = target: Von Hippel-Lindau disease tumor suppressor/Elongin B/Elongin C (Homo sapiens, UniProt P40337); assay: Binding affinity to N-terminal His6-tagged recombinant human VHL (54 to 213 residues)/elongin C (17 to 112 residues)/elongin B (1 to 104 residues) expressed in Escherichia coli BL21 (DE3) assessed as compound binary complex formation by isothermal titration calorimetry-based assay
[8] = target: von Hippel-Lindau disease tumor suppressor/Bromodomain-containing protein 4/Elongin-B/Elongin-C (Homo sapiens, UniProt O60885+P40337+Q15369+Q15370); assay: (§2) Induction of interaction of N-terminal His6-tagged recombinant human VHL (54 to 213 residues)/elongin C (17 to 112 residues)/elongin B (1 to 104 residues) co-expressed in Escherichia coli BL21 (DE3) with recombinant human Brd4 BD2 assessed as VCB/BRD4/compound ternary complex formation by isothermal titration calorimetry-based assay
[9] = target: T1, von Hippel-Lindau disease tumor suppressor/Bromodomain-containing protein 4; assay: Proteolysis targeting chimera activity in human HeLa cells assessed as induction of VCB-mediated delivery of BRD4 short isoform for protein degradation by proteasome at 1 to 10 uM incubated for 24 hrs by Western blotting method; assay type: cell-based
Outline: (§3)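 HeLa cells seeded at 3 × 10^5 per well and treated the next day for 24 h. Lysed in RIPA buffer with protease inhibitors, Benzonase and 0.5 mM MgCl2, then immunoblotted. Bands normalized to β-actin and quantified against DMSO control. Dmax is the largest depletion across concentrations. Two biological replicates.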

[10] = target: T1, von Hippel-Lindau disease tumor suppressor/Bromodomain-containing protein 4; assay: Proteolysis targeting chimera activity in human HeLa cells assessed as induction of VCB-mediated delivery of BRD4 long isoform for protein degradation by proteasome at 1 to 10 uM incubated for 24 hrs by Western blotting method; assay type: cell-based; outline: as §3
[11] = target: T2, von Hippel-Lindau disease tumor suppressor/Bromodomain-containing protein 3/Elongin-B/Elongin-C; assay: Proteolysis targeting chimera activity in human HeLa cells assessed as induction of VCB-mediated delivery of BRD3 for protein degradation by proteasome at 1 to 10 uM incubated for 24 hrs by Western blotting method; assay type: cell-based; outline: as §3
[12] = target: T3, von Hippel-Lindau disease tumor suppressor/Bromodomain-containing protein 2/Elongin-B/Elongin-C (Homo sapiens) (UniProt P25440+P40337+Q15370+Q15369); assay: Proteolysis targeting chimera activity in human HeLa cells assessed as induction of VCB-mediated delivery of BRD2 for protein degradation by proteasome at 1 to 10 uM incubated for 24 hrs by Western blotting method; assay type: cell-based; outline: as §3
[13] = target: T1, von Hippel-Lindau disease tumor suppressor/Bromodomain-containing protein 4; assay: Proteolysis targeting chimera activity in human HeLa cells assessed as induction of VCB-mediated delivery of BRD4 short isoform for protein degradation by proteasome at 1 to 10 uM incubated for 6 hrs by Western blotting method; assay type: cell-based
Outline: (§4)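 HeLa cells seeded at 3 × 10^5 per well and treated the next day for 6 h. RIPA lysates (protease inhibitors, Benzonase, 0.5 mM MgCl2) immunoblotted. Band intensities normalized to β-actin and expressed relative to DMSO vehicle.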

[14] = target: T1, von Hippel-Lindau disease tumor suppressor/Bromodomain-containing protein 4; assay: Proteolysis targeting chimera activity in human HeLa cells assessed as induction of VCB-mediated delivery of BRD4 long isoform for protein degradation by proteasome at 1 to 10 uM incubated for 6 hrs by Western blotting method; assay type: cell-based; outline: as §4
[15] = target: T2, von Hippel-Lindau disease tumor suppressor/Bromodomain-containing protein 3/Elongin-B/Elongin-C; assay: Proteolysis targeting chimera activity in human HeLa cells assessed as induction of VCB-mediated delivery of BRD3 for protein degradation by proteasome at 1 to 10 uM incubated for 6 hrs by Western blotting method; assay type: cell-based; outline: as §4
[16] = target: T3, von Hippel-Lindau disease tumor suppressor/Bromodomain-containing protein 2/Elongin-B/Elongin-C (Homo sapiens); assay: Proteolysis targeting chimera activity in human HeLa cells assessed as induction of VCB-mediated delivery of BRD2 for protein degradation by proteasome at 1 to 10 uM incubated for 6 hrs by Western blotting method; assay type: cell-based; outline: as §4
[17] = target: von Hippel-Lindau disease tumor suppressor/Bromodomain-containing protein 2/Elongin-B/Elongin-C (Homo sapiens, UniProt P25440+P40337+Q15369+Q15370); assay: as §2, with “Brd2 BD1” for “Brd4 BD2”, “VCB/BRD2/compound” for “VCB/BRD4/compound”

| pDC50 [1] | EC50 [4] [nM] | Compound | Emax [4] [%] | EC50 [5] [nM] | Emax [5] [%] | Kd [6] [nM] | Kd [8] [nM] | also measured |
| --- | --- | --- | --- | --- | --- | --- | --- | --- |
| 8.1 | 427 | CC(=O)N1c2ccc(-c3ccc(C(=O)NCCOCCOCCOCCOCC(=O)N[C@H](C(=O)N4C[C@H](O)C[C@H]4C(=O)NCc4ccc(-c5scnc5C)cc4)C(C)(C)C)cc3)cc2[C@H](Nc2ccc(Cl)cc2)C[C@@H]1C | 98.3 | 83.2 | 96.4 | 8 | 183 | Activity [1]: Dose-dependent effect; Activity [2]: Dose-dependent effect; pDC50 [2]: 7.5; Activity [3]: Dose-dependent effect; pDC50 [3]: 7.7; Kd [7]: 109 nM; Activity [9]: inactive; Activity [10]: inactive; Activity [11]: inactive; Activity [12]: inactive; Activity [13]: inactive; Activity [14]: inactive; Activity [15]: inactive; Activity [16]: inactive; Kd [17]: 330 nM |
|  | 219 | Cc1ncsc1-c1ccc(CNC(=O)[C@@H]2C[C@@H](O)CN2C(=O)[C@@H](NC(=O)COCCOCCOCCNC(=O)C[C@@H]2N=C(c3ccc(Cl)cc3)c3c(sc(C)c3C)-n3c(C)nnc32)C(C)(C)C)cc1 | 92 | 26.9 |  |  |  |  |
| 8.4 | 1260 | Cc1ncsc1-c1ccc(CNC(=O)[C@@H]2C[C@@H](O)CN2C(=O)[C@@H](NC(=O)COCCOCCOCCOCCNC(=O)C[C@@H]2N=C(c3ccc(Cl)cc3)c3c(sc(C)c3C)-n3c(C)nnc32)C(C)(C)C)cc1 | 91.7 |  | 95.2 | 27 | 15 |  |
|  |  | Cc1sc2c(c1C)C(c1ccc(Cl)cc1)=N[C@@H](CC(=O)Nc1ccc(OCCOCCOCCOCCNc3cccc4c3C(=O)N(C3CCC(=O)NC3=O)C4=O)cc1)c1nnc(C)n1-2 (stereo not given in full) | 88 |  |  |  |  |  |
|  |  | CC(=O)N1c2ccc(-c3ccc(C(=O)O)cc3)cc2[C@H](Nc2ccc(Cl)cc2)C[C@@H]1C | 82.4 |  | 73.3 |  |  |  |

| Compound | pDC50 [1] | EC50 [4] [nM] | Emax [4] [%] | EC50 [5] [nM] | Emax [5] [%] | Kd [6] [nM] | Kd [8] [nM] | also measured |
| --- | --- | --- | --- | --- | --- | --- | --- | --- |
| Cc1ncsc1-c1ccc(CNC(=O)[C@@H]2C[C@@H](O)CN2C(=O)[C@@H](NC(=O)COCCOCCNC(=O)C[C@@H]2N=C(c3ccc(Cl)cc3)c3c(sc(C)c3C)-n3c(C)nnc32)C(C)(C)C)cc1 |  | 1450 | 91.4 | 178 | 91.4 | 17 | 26 |  |
| CC(=O)N1c2ccc(-c3ccc(C(=O)NCCOCCOCC(=O)N[C@H](C(=O)N4C[C@H](O)C[C@H]4C(=O)NCc4ccc(-c5scnc5C)cc4)C(C)(C)C)cc3)cc2[C@H](Nc2ccc(Cl)cc2)C[C@@H]1C | 6.9 | 676 | 96.6 | 575 | 88.1 | 3 | 781 | pDC50 [2]: 6.7; pDC50 [3]: 6.8; Kd [7]: 116 nM |
